Laboratory results from ChEMBL document CHEMBL4396968, “Small-molecule inhibitors of nisin resistance protein NSR from the human pathogen Streptococcus agalactiae” (Bioorg Med Chem, 2019).
Calls of active or inactive are those of the source. No cut-off for these calls is given here. Residues, ends and D or L forms follow the SMILES beside them. *: point of attachment. Boc = CC(C)(C)OC(=O)*; Bn = c1ccc(C*)cc1

Key:
Streptococcus agalactiae [1] = assay: Inhibition of Streptococcus agalactiae NSR transfected in Lactococcus lactis NZ9000 cells assessed as bacterial growth inhibition at 150 uM incubated for 5 hrs by optical density based assay in presence of 30 nM nisin
How it was run: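 L. lactis NZ9000 carrying the SaNSR plasmid, and an empty-plasmid control strain, grown overnight in GM17 with 5 µg/ml erythromycin and 1 ng/ml nisin. Diluted to OD595 0.1 and preincubated 30 min at 30 °C, then exposed to compound plus 30 nM nisin for 5 h at 30 °C. Specific inhibition is the OD ratio between strains as %; ≥3 independent experiments.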

Streptococcus agalactiae [2] = assay: Inhibition of Streptococcus agalactiae NSR transfected in Lactococcus lactis NZ9000 cells assessed as potentiation of nisin-induced growth inhibition by measuring reduction in nisin IC50 at 300 uM incubated for 5 hrs by optical density based assay relative to nisin alone
How it was run: (§1)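 SaNSR-expressing L. lactis NZ9000 preincubated at OD595 0.1 with fixed compound (120 or 300 µM), mixed with serial nisin dilutions, and read by OD595 after 5 h at 30 °C. Nisin IC50 taken from dose-response curves. Expressed as % ratio of the IC50 with compound to the IC50 of the same strain without it; ≥3 independent experiments.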

Streptococcus agalactiae [3] = assay: Inhibition of Streptococcus agalactiae NSR transfected in Lactococcus lactis NZ9000 cells assessed as potentiation of nisin-induced growth inhibition by measuring reduction in nisin IC50 at 120 uM incubated for 5 hrs by optical density based assay relative to nisin alone; how it was run: as §1
[4] = tested on: Streptococcus agalactiae COH1; assay: Binding affinity to N-terminal 8xHis-tagged Streptococcus agalactiae COH1 NSR30 (30 amino acids deletion at N-terminal transmembrane region) expressed in Escherichia coli BL21 (DE3) cells at 18 mM by STD NMR method; conditions: 1.8 mM, in the assay text read “1.8 mM” for “18 mM”
How it was run: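 His-tagged SaNSR30 induced with 1 mM IPTG at OD600 0.8–1.0 and expressed overnight at 18 °C. Purified by metal-affinity chromatography with 150 mM histidine elution, then size exclusion in 25 mM MES pH 6, 150 mM NaCl.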

Lactococcus lactis = assay: Growth inhibition of Lactococcus lactis NZ9000 transfected with Streptococcus agalactiae NSR at 300 uM incubated for 5 hrs in absence of nisin by optical density based assay; format: organism-based; conditions: in vivo

| Compound | inhibition (Streptococcus agalactiae [1]) [%] | also measured |
| --- | --- | --- |
| COc1ccc(C2(CNC(=O)c3cn(C(C)C)c(=O)c4ccccc34)CCOCC2)cc1 | 4.86 | – |
| Cc1cc(C)c2c(C)nn(-c3ccc(NC(=O)CCc4nc5ccccc5c(=O)[nH]4)cc3)c2n1 | < 1 | inhibition (Streptococcus agalactiae [2]): 1.9% |
| CC(C)(CO)NC(=O)NCC12CC3CC(CC(C3)C1)C2 | – | inhibition (Streptococcus agalactiae [2]): 8.5%; inhibition (Streptococcus agalactiae [3]): 4% |
| CCCC(=O)Nc1ccc(CNC(=O)NCC(CO)Cc2ccc(C)cc2)cc1 (centres undefined) | 19.6 | – |
| O=C(CNC(=O)c1ccc2c(c1)OCO2)NCCc1c[nH]c2ccccc12 | < 1 | – |
| COc1ccccc1-n1cc(C(=O)N2Cc3nc[nH]c3CC2C(=O)O)cn1 (centres undefined) | 10.8 | – |
| CC(O)C(NC(=O)C(Cc1ccc(OCc2ccccc2)cc1)NC(=O)CNC(=O)OC(C)(C)C)C(N)=O (stereo not drawn) (Boc-Gly-Tyr(Bn)-Thr-NH2; configuration not given here) | 17.5 | – |
| Cc1cc(C)nc(NC(Cc2ccccc2)C(=O)NCc2nc3ccccc3[nH]2)n1 (centres undefined) | < 1 | – |
| O=C(Cn1cnc2c(oc3ccccc32)c1=O)NCc1ccccc1Cn1ccnc1 | < 1 | – |
| CC(O)(CNC(=O)NCC[S+]([O-])c1ccccc1)c1ccco1 (centres undefined) | 13.4 | – |
| Cc1ccc2c(c1)-c1c(cnn1CC(=O)NC(C)c1ccc3c(c1)OCCO3)CO2 (centres undefined) | < 1 | – |
| N#Cc1ccc(NC(=O)NC(CO)c2ccccc2)cc1 (centres undefined) | – | inhibition (Streptococcus agalactiae [2]): 13.5%; inhibition (Streptococcus agalactiae [3]): 8.1% |
| CC(CO)NC(=O)Nc1ccc(C(F)(F)F)cc1 (centres undefined) | – | inhibition (Streptococcus agalactiae [2]): < 1% |
| CCC(CC)(CO)NC(=O)Nc1cccc(Oc2ccccc2)c1 | – | inhibition (Streptococcus agalactiae [2]): < 1% |
| CCN(CC)Cc1ccc(CNC(=O)NCc2ccc(Cn3ccnc3)cc2)cc1 | < 1 | – |
| CCc1cc(=O)[nH]c(-n2nc(C)cc2NC(=O)C(=O)NCCc2ccccc2)n1 | < 1 | – |
| CCn1c(=O)n(CCC(=O)Nc2nc(-c3ccc4c(c3)CCO4)cs2)c2ccccc21 | < 1 | – |
| OC(CNc1ccccc1Cl)COc1ccc(OCC(O)CNc2ccccc2Cl)cc1 (centres undefined) | < 1 | – |
| CC(CO)(CO)NC(=O)NC1CCCCC1 | – | inhibition (Streptococcus agalactiae [2]): < 1% |
| O=C(Nc1ccccc1C(F)(F)F)NC(CO)(CO)C(F)(F)F | – | inhibition (Streptococcus agalactiae [2]): < 1%; inhibition (Streptococcus agalactiae [3]): < 1% |
| CCCCc1ccc(NC(=O)CN2C(=O)NC(C)(Cc3ccc(OC)c(OC)c3)C2=O)cc1 (centres undefined) | 14.1 | – |
| O=C(Nc1ccc(C(F)(F)F)cc1)NC1(CO)CCOCC1 | – | inhibition (Streptococcus agalactiae [2]): < 1%; inhibition (Streptococcus agalactiae [3]): < 1% |

| Compound | inhibition (Streptococcus agalactiae [1]) [%] | also measured |
| --- | --- | --- |
| CC1CCc2nc(NC(=O)c3ccccc3NC(=O)CSc3nccn3C)sc2C1 (centres undefined) | 1.38 | – |
| COc1ccc(C2(CNC(=O)C(=O)Nc3ccc(Br)cc3)CCOCC2)cc1 | < 1 | – |
| O=C(CC1NC(=O)c2ccccc2NC1=O)NCc1nc(-c2ccccc2Cl)no1 (centres undefined) | < 1 | – |
| CC(CO)NC(=O)Nc1ccc(Cl)cc1 (centres undefined) | – | inhibition (Streptococcus agalactiae [2]): < 1% |
| O=C(NCC(O)c1ccc(O)cc1)C(=O)Nc1ccccc1O (centres undefined) | 13.6 | – |
| Cc1[nH]c(SCC(=O)Nc2[nH]c(Cc3ccccc3)c(C)c2C#N)nc1Cc1ccccc1 | 15.3 | – |
| COc1ccc(-c2cc(N3CCCN(C(=O)C4(c5ccc(OC)cc5)CC4)CC3)[nH]n2)cc1 | 20.7 | inhibition (Streptococcus agalactiae [2]): 20.5% |
| CCCCn1nc(C(=O)N[C@@H](Cc2c[nH]c3ccccc23)C(=O)O)c2ccccc2c1=O | 3.21 | – |
| O=C(NCc1ccccc1)C(=Cc1ccc(O)c(O)c1)C(=O)NCc1ccccc1 | 16.9 | inhibition (Streptococcus agalactiae [2]): 32.2% |
| CC(CO)(CO)NC(=O)Nc1ccc(Cl)c(Br)c1 | 57.9 | Activity [4]: Active; growth inhibition (GI) (Lactococcus lactis): Toxic; inhibition (Streptococcus agalactiae [3]): 50.5% |
| Cc1cc(C)c2c(=O)n(CC(=O)Nc3ccc(C(C)C)cc3)c(=O)n(Cc3ccco3)c2n1 | < 1 | – |
| CC(=O)Nc1ccc(NC(=O)CSc2nc3ccccc3c(=O)n2-c2ccccc2)cc1 | 7.58 | – |
| CC(C)NC(=O)Nc1ccc(Cl)cc1 | – | inhibition (Streptococcus agalactiae [2]): < 1% |
| O=C(CCn1c(=O)oc2cc(Cl)ccc21)Nc1ccc(N2CCOCC2)nc1 | 19 | – |
| COc1ccc2[nH]cc(CCNC(=O)CC3C(=O)Nc4c3c(=O)n(C)c(=O)n4C)c2c1 (centres undefined) | 11.3 | – |
| O=C(CC[C@H]1NC(=O)c2ccccc2NC1=O)NCc1nc2ccccc2[nH]1 | 9.95 | – |
| CNC(=O)CNC(=O)c1cccc(S(=O)(=O)NC(C)c2ccccc2)c1 (centres undefined) | 7.92 | – |
| N#Cc1ccc(NC(=O)NCCNC(=O)Nc2ccc(C#N)cc2)cc1 | – | inhibition (Streptococcus agalactiae [2]): < 1% |
| CCc1ccc(NC(=O)C(=O)NCC(c2ccc3c(c2)OCO3)N2CCN(C)CC2)cc1 (centres undefined) | 6.03 | – |
| Cc1ccc(-n2nc(C)c(NC(=O)Cn3cnc4c3c(=O)n(C)c(=O)n4C)c2C)cc1 | 14.2 | – |
| Cc1cc(C)c(S(=O)(=O)N2CCCC2CNC(=O)C(=O)Nc2ccccc2C#N)c(C)c1 (centres undefined) | < 1 | – |
| CC(C(=O)NC(CO)(CO)CO)c1ccc2c(c1)[nH]c1ccc(Cl)cc12 (centres undefined) | 8.21 | – |
